The text below walks through data of PubChem BioAssay AID602216 (Southern Research Specialized Biocontainment Screening …, 2012).

pIC50: −log10 of the molar value. Records with an inconclusive call do not appear. Activity calls are given as the source filed them.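 Rule for the calls: active = inhibition of 30% or more at any tested concentration; inactive = the rest, inconclusive results apart.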

The term pIC50 denotes the negative decadic logarithm of the IC50, by convention in mol/L.

In this assay the target is M17 leucyl aminopeptidase (Plasmodium falciparum 3D7). Nature of the assay: Inhibition of P. falciparum M17 aminopeptidase – biochemical, QFRET, set 2, dose response (AID 602216). As to conditions: recombinant PfM17LAP, H-Leu-NHMec fluorogenic cleavage. Summed up: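 System: recombinant P. falciparum M17 leucine aminopeptidase; Reagent: H-Leu-NHMec substrate, 0.1 mM; Medium: pH 7.5 buffer containing CoCl2; Controls: full-reaction wells as high signal, enzyme-free wells as background; Compound dosing: series from 100 to 0.2 µM; Measured by: fluorescence from released NHMec leaving group; Timing: 90 min reaction.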

Turning to `O=C(NO)c1cccc2ccccc12`, the pIC50 is 5.04.

`COc1ccc(CC(=O)NO)cc1`: the pIC50 is 6.27.

For `CCOc1ccc(CC(=O)NO)cc1`, the pIC50 was 6.13.

Consider `CCCCOc1ccc(CC(=O)NO)cc1`, for which the pIC50 is 6.39.

Consider `CCCCOc1ccc(CC(=O)O)cc1`, for which the inhibition entry (at 100 µM (top of the series)) is “inactive”.

For `CCCCCCCCCC(=O)NO`, the pIC50 was 5.72.

`O=C(Cc1ccc(OCc2ccccc2)cc1)NO`: the pIC50 was 6.20.

`COC(=O)Cc1ccc(OCC(C)C)cc1`: under “at 100 µM (top of the series)”, the inhibition entry is “inactive”.

For the compound `COc1ccc(CCCC(=O)NO)cc1`, the pIC50 is 5.55.

As to `O=C(Cc1ccc(Oc2ccccc2)cc1)NO`, the pIC50 is 6.39.

On to `COC(=O)Cc1ccc(OCCN(C)C)cc1`, for which the inhibition entry (at 1.56 µM (top of the series)) was “inactive”.

As to `CCCCOc1ccc(CC(=O)N(C)O)cc1`, the pIC50 is 4.74.

On to `CCCOc1ccc(CC(=O)OC)cc1`, for which the inhibition entry (at 100 µM (top of the series)) is “inactive”.

With `CC(C)COc1ccc(CC(=O)NO)cc1`, the pIC50 is 6.02.

Turning to `O=C(Cc1ccc2c(c1)CCCC2)NO`, the pIC50 is 6.74.

Take `CC(C)(C(=O)NO)c1ccccc1`: the pIC50 is 4.22.

For `Cc1ccc(CC(=O)NO)cc1`, the negative logarithm of the IC50 (pIC50) was 6.01.

For the compound `CCC(C)Oc1ccc(CC(=O)OC)cc1` (stereo not drawn), the inhibition result (at 100 µM (top of the series)) is “inactive”.

`CCCCOc1ccc(CNc2c(N(C)O)c(=O)c2=O)cc1`: the pIC50 was 4.48.

As for `CN(O)C(=O)Cc1ccc(OCc2ccccc2)cc1`, the pIC50 is 4.69.

On to `CCCCOc1ccc(CCC(=O)NO)cc1`, for which the pIC50 is 5.64.

As to `CCCCc1ccc(CC(=O)NO)cc1`, the pIC50 is 6.42.

As to `CCCCOc1ccc(C(=O)NO)cc1`, the pIC50 is 5.48.
